# Assay results from different studies.
# Compare with care: the assays were run in different laboratories.
# Target: Delta-type opioid receptor (OPRD1, Homo sapiens, UniProt P41143)
SMILES,read-out,technique,setting,Ki
Cc1cc(O)cc(C)c1C[C@H](N)C(=O)N1Cc2ccccc2C[C@H]1C(=O)NCC(=O)NC(c1ccccc1)c1ccccc1,ligand displacement,radioligand,cell membranes,0.94 nM
Cc1cc(/N=N/C(=O)NCC2(N(C)C)CCCCC2)ccc1F,cell-free assay,,,30000 nM
C[N+]1(C)CCC(=C(c2ccccc2)c2ccccc2)CC1,cell-free assay,,,14000 nM
CCCCCCCCCCCCCCCC(=O)O,ligand displacement,radioligand,cell membranes,5100 nM
Cc1cc(O)cc(C)c1C[C@H](N)C(=O)N1Cc2ccccc2C[C@H]1C(=O)NCC(=O)NCc1ccc([N+](=O)[O-])cc1,ligand displacement,radioligand,cell membranes,0.39 nM
Oc1ccc2c3c1O[C@H]1c4ncc(-c5ccccc5)cc4C[C@@]4(OCCCc5cccnc5)[C@@H](C2)N(CC2CC2)CC[C@]314,ligand displacement,radioligand,cell membranes,5.89 nM
CCCC[C@@H](NC(=O)[C@@H](N)Cc1ccc(O)cc1)C(=O)NCC(=O)N[C@@H](Cc1ccc(F)cc1)C(=O)N(C)CCC[C@@]1(c2ccc(F)cc2)OCc2cc(C#N)ccc21,cell-free assay,,,1.4 nM
C[C@@H](NC(=O)C[C@@H](N)Cc1ccc(O)cc1)C(=O)NCC(=O)N[C@@H](Cc1ccccc1)C(=O)NNC(=O)[C@H](Cc1ccccc1)NC(=O)CNC(=O)[C@@H](C)NC(=O)C[C@@H](N)Cc1ccc(O)cc1,ligand displacement,radioligand,,480 nM
Cc1cc(O)cc(C)c1C[C@H](N)C(=O)N1Cc2ccccc2CC1C(=O)NCC(=O)NC(Cc1ccc(Cl)cc1)C(=O)N(C)CCC[C@@]1(c2ccc(F)cc2)OCc2cc(C#N)ccc21 (stereo in doubt),cell-free assay,,,20 nM
CC(=O)Nc1ccccc1-c1cnc2c(c1)C[C@@]1(OCCCc3ccccc3)[C@H]3Cc4ccc(O)c5c4[C@@]1(CCN3CC1CC1)[C@H]2O5,ligand displacement,radioligand,cell membranes,> 3330 nM
Cc1cc(O)cc(C)c1C[C@H](N)C(=O)N1Cc2ccccc2C[C@H]1C(=O)NCC(=O)NCc1ccc(N)cc1,ligand displacement,radioligand,cell membranes,2 nM
C[C@@H](NC(=O)[C@@H](N)Cc1ccc(O)cc1)C(=O)NCC(=O)N[C@@H](Cc1ccc(Cl)cc1)C(=O)N(C)CCC[C@@]1(c2ccc(F)cc2)OCc2cc(C#N)ccc21,cell-free assay,,,1.6 nM
